The values below come from ChEMBL document CHEMBL1156396, “Antifungal alkyl amino alcohols from the tropical marine sponge Haliclona n. sp” (2001).

The source made the active and inactive calls. No cut-off for these calls is given here.

One assay deals with Escherichia coli. As to the kind of experiment: Antibacterial activity against Escherichia coli at 0.12 mg after 24 hrs by paper disk assay. The class given is functional, organism-based. The method in brief: (§1)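 Paper disk diffusion: 6 mm diameter disks loaded with 0.12 mg test substance, placed on plates seeded with the test organism and incubated 24 h at 28 °C; activity scored as diameter of growth-inhibition zone (mm).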

The subject of another assay is Bacillus subtilis. The assay is described as follows: Antibacterial activity against Bacillus subtilis at 0.12 mg after 24 hrs by paper disk assay. The class given is functional. The method in brief:
as §1

A further assay deals with Candida albicans. As to the kind of experiment: Antifungal activity against Candida albicans at 0.12 mg after 24 hrs by paper disk assay. The class given is functional, organism-based. The method in brief:
as §1

In assay [1] the test system is Trichophyton mentagrophytes. As to the kind of experiment: Antifungal activity against Trichophyton mentagrophytes at 0.12 mg after 24 hrs by paper disk assay. As to conditions: for zone of inhibition at 120 µg/disc: read-out: IZ. The class given is functional. The method in brief:
as §1

Another assay deals with Amorphotheca resinae. As to the kind of experiment: Antifungal activity against Cladosporium resinae at 0.12 mg after 24 hrs by paper disk assay. As to conditions: for zone of inhibition at 120 µg/disc: read-out: IZ. The class given is functional. The method in brief: as §1

Turning to `C=CCCCCCCCCC[C@@H](O)[C@H](C)NC(C)=O`, the “inhibition zone (IZ)” value (in the assay on Escherichia coli; in the assay with Bacillus subtilis; with Candida albicans; in assay [1]; in the assay with Amorphotheca resinae) was “inactive” each time.

For `CCCCCCCC/C=C\C[C@@H](O)[C@H](C)N`, the “inhibition zone (IZ)” value (in the assay with Escherichia coli; in the assay with Bacillus subtilis; in the assay with Candida albicans; in assay [1]; with Amorphotheca resinae) was “Active” each time.

Regarding `C=CCCCCCCCCC[C@@H](OC(C)=O)[C@H](C)NC(C)=O` [DIACETYL HALAMINOL A], the “inhibition zone (IZ)” value (in the assay on Escherichia coli; in the assay with Candida albicans; in assay [1]; in the assay with Amorphotheca resinae) was “inactive” throughout. Moreover, the zone of inhibition at 120 µg/disc in the assay with Bacillus subtilis (read-out: IZ) came to 7 mm.

`C=CCCCCCCCCC[C@@H](O)[C@H](C)N` [HALAMINOL A]: the “inhibition zone (IZ)” value with Escherichia coli, in the assay on Bacillus subtilis and with Candida albicans was “Active” in each case. Moreover, the zone of inhibition at 120 µg/disc (in assay [1]; in the assay on Amorphotheca resinae) was 10 mm throughout.

`C=CCCCCCCC[C@@H](O)[C@H](C)N` [HALAMINOL B]: the “inhibition zone (IZ)” value in the assay on Escherichia coli, in the assay on Bacillus subtilis and in the assay with Candida albicans was “Active” in each case. The zone of inhibition at 120 µg/disc (in assay [1]; in the assay with Amorphotheca resinae) was 10 mm each time.
